According to ChEMBL document CHEMBL1833801, “Natural daucane sesquiterpenes with antiproliferative and proapoptotic activity against human tumor cells” (Bioorg Med Chem, 2011):
Active and inactive are the calls of the source. No cut-off for these calls is given here.

Experiments:
HeLa = assay: Cytotoxicity against human HeLa cells after 72 hrs by MTT assay; format: functional, cell-based
A549 = assay: Cytotoxicity against human A549 cells after 72 hrs by MTT assay; format: functional, cell-based; details: A549, 72 h
HL-60 = assay: Cytotoxicity against human HL60 cells after 72 hrs by MTT assay; format: functional, cell-based; details: HL-60, 72 h
Jurkat [1] = assay: Cytotoxicity against human Jurkat cells after 72 hrs by MTT assay; format: functional, cell-based
K562 = assay: Cytotoxicity against human K562 cells after 72 hrs by MTT assay; format: functional, cell-based; details: K562, 72 h
[2] = Cytotoxicity against human RS4:11 cells after 72 hrs by MTT assay; format: functional, cell-based; details: RS4-11, 72 h
[3] = Cytotoxicity against human SEM cells after 72 hrs by MTT assay; format: functional, cell-based
Jurkat [4] = assay: Induction of apoptosis in human Jurkat cells assessed as increase in early apoptotic cells after 24 hrs by FITC-conjugated annexin V and propidium iodide staining-based flow cytometry; format: functional, cell-based
Method in brief: (§1)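 Jurkat cells exposed for 24 and 48 h, over a range of 1.25–100 µM, then co-stained with Annexin-V-FITC and propidium iodide. Read by flow cytometry, excitation 488 nm, emission 525 and 585 nm. Quadrants scored as A+/PI− (early apoptotic) and A+/PI+ (late apoptotic), compared with untreated cells. Mean ± SEM of three independent experiments.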

Jurkat [5] = assay: Induction of apoptosis in human Jurkat cells assessed as increase in late apoptotic cells after 48 hrs by FITC-conjugated annexin V and propidium iodide staining-based flow cytometry; format: functional, cell-based; method in brief: as §1
Jurkat [6] = assay: Induction of apoptosis in human Jurkat cells assessed as DNA fragmentation at 12.5 to 50 uM after 48 hrs by agarose gel electrophoresis; format: functional, cell-based
Method in brief: (§2)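 Genomic DNA taken from treated Jurkat cells by salting out after 48 h. 1 µg run on 1.5% agarose in TAE at 50 V for 6 h. Gel stained with ethidium bromide and imaged under UV light.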

Jurkat [7] = assay: Cytotoxicity against human Jurkat cells assessed as cell viability at 25 uM after 48 hrs by MTT assay in presence of 100 uM pan-caspase inhibitor z-VAD; format: functional
Method in brief: (§3)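 Jurkat cells exposed to compound for 48 h with or without 100 µM of the pan-caspase inhibitor z-VAD.fmk. Percent viability read by MTT. Mean ± SEM.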

Jurkat [8] = assay: Cell cycle arrest in human Jurkat cells assessed as accumulation at G2/M phase after 48 hrs using propidium iodide staining by flow cytometry; format: functional, cell-based
Method in brief: (§4)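 Exponentially growing Jurkat cells, 2.5×10^5, exposed to 1.25–100 µM for 48 h. Cells fixed in ice-cold 70% ethanol, lysed in buffer with RNase A and 0.1% Triton X-100, stained with propidium iodide. Cell-cycle phases read by flow cytometry. Mean ± SEM of three independent experiments; two-sided Student's t test against control.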

Jurkat [9] = assay: Cell cycle arrest in human Jurkat cells assessed as decrease in S phase phase after 48 hrs using propidium iodide staining by flow cytometry; format: functional, cell-based; method in brief: as §4
Jurkat [10] = assay: Cell cycle arrest in human Jurkat cells assessed as decrease in G1 phase phase after 48 hrs using propidium iodide staining by flow cytometry; format: functional, cell-based; method in brief: as §4
PBL [11] = assay: Cytotoxicity against human PBL after 72 hrs by MTT assay; format: cell-based
Method in brief: (§5)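 PBL from healthy donors separated on a density gradient, washed, held at 1.0×10^6 cells/mL in RPMI-1640 with 10% FCS overnight. Non-adherent cells resuspended at 5×10^5 cells/mL. Stimulated cultures received 2.5 µg/mL PHA; resting cultures had none. Compound at several concentrations for 72 h, viability by MTT, IC50 taken. Mean ± SEM of three experiments.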

PBL [12] = assay: Cytotoxicity against PHA-stimulated human PBL after 72 hrs by MTT assay; format: cell-based; method in brief: as §5
Jurkat [13] = assay: Cell cycle arrest in human Jurkat cells assessed as accumulation at G1 phase after 48 hrs using propidium iodide staining by flow cytometry; format: functional, cell-based; method in brief: as §4
Jurkat [14] = assay: Cell cycle arrest in human Jurkat cells assessed as accumulation at G1 phase at 50 uM after 48 hrs using propidium iodide staining by flow cytometry; format: functional, cell-based; method in brief: as §4
Jurkat [15] = assay: Induction of apoptosis in human Jurkat cells assessed as increase in late apoptotic cells after 24 hrs by FITC-conjugated annexin V and propidium iodide staining-based flow cytometry; format: functional, cell-based; method in brief: as §1
Jurkat [16] = assay: Induction of apoptosis in human Jurkat cells assessed as DNA fragmentation at 25 to 50 uM after 48 hrs by agarose gel electrophoresis; format: functional, cell-based; method in brief: as §2
Jurkat [17] = assay: Cytotoxicity against human Jurkat cells assessed as cell viability at 50 uM after 48 hrs by MTT assay in presence of 100 uM pan-caspase inhibitor z-VAD; format: functional; method in brief: as §3
Jurkat [18] = assay: Induction of apoptosis in human Jurkat cells assessed as necrotic cells at 50 uM after 24 hrs by FITC-conjugated annexin V and propidium iodide staining-based flow cytometry relative to control; format: functional; method in brief: as §1
Jurkat [19] = assay: Induction of apoptosis in human Jurkat cells assessed as viable cells at 50 uM after 24 hrs by FITC-conjugated annexin V and propidium iodide staining-based flow cytometry relative to control; format: functional; details: read-out: Activity; method in brief: as §1
Jurkat [20] = assay: Induction of apoptosis in human Jurkat cells assessed as early apoptotic cells at 50 uM after 24 hrs by FITC-conjugated annexin V and propidium iodide staining-based flow cytometry relative to control; format: functional; method in brief: as §1
Jurkat [21] = assay: Induction of apoptosis in human Jurkat cells assessed as late apoptotic cells at 50 uM after 24 hrs by FITC-conjugated annexin V and propidium iodide staining-based flow cytometry relative to control; format: functional; method in brief: as §1
Jurkat [22] = assay: Induction of apoptosis in human Jurkat cells assessed as necrotic cells at 50 uM after 48 hrs by FITC-conjugated annexin V and propidium iodide staining-based flow cytometry relative to control; format: functional; method in brief: as §1
Jurkat [23] = assay: Induction of apoptosis in human Jurkat cells assessed as viable cells at 50 uM after 48 hrs by FITC-conjugated annexin V and propidium iodide staining-based flow cytometry relative to control; format: functional; details: read-out: Activity; method in brief: as §1
Jurkat [24] = assay: Induction of apoptosis in human Jurkat cells assessed as early apoptotic cells at 50 uM after 48 hrs by FITC-conjugated annexin V and propidium iodide staining-based flow cytometry relative to control; format: functional; method in brief: as §1
Jurkat [25] = assay: Induction of apoptosis in human Jurkat cells assessed as late apoptotic cells at 50 uM after 48 hrs by FITC-conjugated annexin V and propidium iodide staining-based flow cytometry relative to control; format: functional; method in brief: as §1

In the case of `COc1ccc(C(=O)OCC2=CC[C@@]3(C)CCC(C(C)C)=C3CC2)cc1`, the IC50 (HeLa) is reported as > 100 µM, the IC50 (A549) is reported as > 100 µM and the IC50 (HL-60) is reported as 30.7 µM. The IC50 (Jurkat [1]) was 25.6 µM, the IC50 (K562) was 67 µM and the IC50 [2] was 44.1 µM. The IC50 [3] was 25.5 µM.

For `C/C=C(/C)C(=O)O[C@H]1CC(C)=C[C@@H](OC(=O)/C(C)=C\C)[C@@]2(C)CC[C@@](O)(C(C)C)[C@H]12`, the Activity (Jurkat [4]) was “Dose-dependent effect”, the Activity (Jurkat [5]) was “Active” and the Activity (Jurkat [6]) was “Active”. The Activity (Jurkat [7]) was 19%, the Activity (Jurkat [8]) was “Dose-dependent effect” and the Activity (Jurkat [9]) was “Active”. The Activity (Jurkat [10]) was “Active”, the IC50 (HeLa) was 4.4 µM and the IC50 (A549) was 2.8 µM. It also gave an IC50 (HL-60) of 2.6 µM, an IC50 (Jurkat [1]) of 7.7 µM and an IC50 (K562) of 26.5 µM. It also gave an IC50 [2] of 1.7 µM, an IC50 [3] of 2.4 µM and an IC50 (PBL [11]) of 22.6 µM. The IC50 (PBL [12]) was 13.7 µM.

With `COc1ccc(C(=O)O[C@H]2C=C(C)C(=O)C[C@@]3(C)CC[C@@](O)(C(C)C)[C@H]23)cc1` the IC50 (HeLa) was 29.7 µM, the IC50 (A549) was 31.8 µM and the IC50 (HL-60) was 38.9 µM. For the same compound, the IC50 (Jurkat [1]) was 40.5 µM, the IC50 (K562) was > 100 µM and the IC50 [2] was 28.6 µM. It also gave an IC50 [3] of 28.4 µM.

For `COc1ccc(C(=O)O[C@H]2CC(C)=C[C@H](OC(C)=O)[C@]3(C)[C@@H]2[C@](O)(C(C)C)C[C@@H]3O)cc1`, the Activity (Jurkat [13]) was “Active”, the Activity (Jurkat [14]) was “inactive” and the IC50 (HeLa) was 52.6 µM. The IC50 (A549) was > 100 µM, the IC50 (HL-60) was 14.9 µM and the IC50 (Jurkat [1]) was 9.1 µM. For the same compound, the IC50 (K562) was 70.4 µM, the IC50 [2] was 26.8 µM and the IC50 [3] was 26.5 µM. For the same compound, the IC50 (PBL [11]) was 30.3 µM, the IC50 (PBL [12]) was 33.7 µM and the Activity (Jurkat [15]) was “Dose-dependent effect”.

Compound `CC1=C[C@H](OC(=O)c2ccc(O)cc2)[C@@H]2[C@](C)(CC[C@@]2(O)C(C)C)CC1=O` has an IC50 (HeLa) of 26.1 µM, an IC50 (A549) of 14.5 µM and an IC50 (HL-60) of 82.5 µM. The IC50 (Jurkat [1]) was 40.5 µM, the IC50 (K562) was > 100 µM and the IC50 [2] was 28.2 µM. It also gave an IC50 [3] of 24.4 µM.

In the case of `COc1ccc(C(=O)O[C@H]2CC(C)=C[C@@H](O)[C@@]3(C)[C@@H](OC(C)=O)C[C@@](O)(C(C)C)[C@H]23)cc1`, the IC50 (HeLa) is reported as > 100 µM, the IC50 (A549) is reported as > 100 µM and the IC50 (HL-60) is reported as 24 µM. The IC50 (Jurkat [1]) was 33.6 µM, the IC50 (K562) was 85.2 µM and the IC50 [2] was 70.4 µM. For the same compound, the IC50 [3] was > 100 µM.

For `COc1ccc(C(=O)O[C@H]2CC(C)=C[C@@H](OC(C)=O)[C@@]3(C)[C@@H](OC(C)=O)C[C@@](O)(C(C)C)[C@H]23)cc1`, the IC50 (HeLa) was > 100 µM, the IC50 (A549) was > 100 µM and the IC50 (HL-60) was 83.5 µM. For the same compound, the IC50 (Jurkat [1]) was 62.2 µM, the IC50 (K562) was > 100 µM and the IC50 [2] was 42.9 µM. For the same compound, the IC50 [3] was 32.9 µM.

In the case of `COc1ccc(C(=O)O[C@H]2CC(C)=C[C@H](OC(C)=O)[C@@]3(C)[C@@H](OC(C)=O)C[C@@](O)(C(C)C)[C@H]23)cc1`, the Activity (Jurkat [16]) is reported as “inactive”, the Activity (Jurkat [17]) is reported as 13% and the Activity (Jurkat [13]) is reported as “Active”. For the same compound, the Activity (Jurkat [14]) was “inactive”, the IC50 (HeLa) was 14.5 µM and the IC50 (A549) was 23.3 µM. The IC50 (HL-60) was 11.3 µM, the IC50 (Jurkat [1]) was 3.3 µM and the IC50 (K562) was 39.6 µM. For the same compound, the IC50 [2] was 2.8 µM, the IC50 [3] was 15 µM and the IC50 (PBL [11]) was 6.6 µM. For the same compound, the IC50 (PBL [12]) was 9.4 µM, the Activity (Jurkat [18]) was 16% and the viability at 50 µM (Jurkat [19]) was 36.5%. The Activity (Jurkat [20]) was 5.8%, the Activity (Jurkat [21]) was 41.7% and the Activity (Jurkat [22]) was 27.8%. For the same compound, the viability at 50 µM (Jurkat [23]) was 4.7%, the Activity (Jurkat [24]) was 0.1% and the Activity (Jurkat [25]) was 67.4%. For the same compound, the Activity (Jurkat [15]) was “Dose-dependent effect”.
